Data on 48 sequences can be found in the EternaBench riboswitch data.

The data set concerns MS2 coat protein. Briefly: apparent Kd, MS2 coat protein; higher = weaker binding; RNA-MaP array; FMN 200 µM where present. Summed up:
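Stalled E. coli RNA polymerase transcribed each design on Illumina sequencing-chip clusters. The clusters were titrated with SNAP-549-labelled MS2 coat protein, starting at 0.7 or 1.5 nM and doubling up to 3 µM, first without ligand and then with constant ligand, in 100 mM Tris-HCl pH 7.5, 80 mM KCl, 4 mM MgCl2, BSA, DTT, yeast tRNA and Tween-20. Green signal was normalised to red-channel RNA signal and to the control-cluster median Fmax. The apparent Kd is the median of filtered binding-curve fits made for each cluster.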

Where [1] appears, read: designed as: ON switch for flavin mononucleotide, no ligand.
Setting [2] is: ligand present: flavin mononucleotide, designed as: ON switch for flavin mononucleotide.
Setting [3] is: designed as: OFF switch for flavin mononucleotide, no ligand.
[4] abbreviates: ligand present: flavin mononucleotide, designed as: OFF switch for flavin mononucleotide.

Consider “ACUACAUGAGGAUCACCCAUGUGAAUAAUAAAAGUAACAAGCAGAAGGUGACCUCGUCUCCUGGUCAAGGAUAUGCAAGAAAGA”, for which the apparent Kd (in general, a dissociation constant that holds for the conditions of the assay) reads like this: under setting [1], 267 nM; under setting [2], 33.7 nM.

“UAUUUAAUCUCAGGAUAUAACAUUACAUACAAAUUAGAAGGGAGAACAUGAGGAUCACCCAUGUACAUGAGGAUCACCCAUGUU”: the “apparent Kd” value reads like this: under setting [1], 692 nM; under setting [2], 576 nM.

Regarding “GGUACCAUCGCAGGAUAUGCUUUCCUUUGGGAAGCAGAAGGGUGUAACAUGAGGAUCACCCAUGUGGUGCCAGGGCGUGAGCCU”, the “apparent Kd” value is 862 nM under setting [1] and 48.7 nM under setting [2].

With “AUAUGAUAGAUAGGAUAUACUGUGGUUGAAUGUGUAGAAGGAUCGAUAGGGAAAUGUACAUGAGGAUCACCCAUGUUGUGGAUU”, the “apparent Kd” value runs as follows: under setting [1], 48.4 nM; under setting [2], 39.9 nM.

Turning to “UGUUGUAUUACAGGAUAUCUAUUAAUUUUAUUUAGAGAAGGGUAUUCACAUGAGGAUCACCCAUGUAUAUACGAGGAAGUUGUG”, the “apparent Kd” value runs as follows: under setting [1], 53.7 nM; under setting [2], 57.1 nM.

On to “CGAAGGGAGUCAGGAUAUGUUCCUUUCAUACGGACAGAAGGGACUCCUUACAUGAGGAUCACCCAUGUAAGGGUAGUCUUCAGG”, for which the “apparent Kd” value is, setting by setting: under setting [3], 60.7 nM; under setting [4], 90.6 nM.

Regarding “CGUGCGUCGACAGGAUAUACAGAUUGGCUCCGGUACAUGAGGAUCACCCAUGUAGAAGGGUCACGCGCGGAUAGAACAUUCUAA”, the “apparent Kd” value was 9.09 nM under setting [3] and 40.3 nM under setting [4].

Turning to “AUUGGGACAUGAGGAUCACCCAUGUACGCAGUGGGUAGAUCACAGGAUAUGCGAAGUGUGUGAGAGCAGAAGGGUGAGUACUUA”, the “apparent Kd” value runs as follows: under setting [1], 343 nM; under setting [2], 59.5 nM.

Take “GAAUAGGACAGAGGAUAUACGUGCUAGAGAUACUAGCAAAAUUUCCUCACAUGAGGAUCACCCAUGUAGAAGGCUGUCCUAUCG”: the “apparent Kd” value under setting [3] turned out to be 18.5 nM and the “apparent Kd” value under setting [4] is 394 nM.

For the sequence “AAUUGACACGUAGGAUAUCGAUCUAUAUUAACACGAGAAGGACGUACAUGAGGAUCACCCAUGUUUAAUGGAGUAGAUAAGUUG”, the “apparent Kd” value turned out to be 112 nM under setting [3] and 257 nM under setting [4].

Consider “UGAGCCUCGUGAGGAUAUACAUGAGGAUCACCCAUGUAGUAAAGUGAACGGAGGAAACUCCGAAUGUAGAAGGCACGAGGCUCA”, for which the “apparent Kd” value worked out at 13.2 nM under setting [3] and 85.8 nM under setting [4].

On to “CCUAAACAUGAGGAUCACCCAUGUCAGGAUAUGGACCGUCUGGUGAAAUUCAGCUGGACCAGAAGGGACGUGGA”, for which the “apparent Kd” value was found to be 32.2 nM under setting [3] and 45.5 nM under setting [4].

“CUGAUGUGAGGAUAUCGGGCUACAGCCCUGCUGCUAGCAAACGAGAAGGCACAUGAGGAUCACCCAUGUGAUAG”: the “apparent Kd” value under setting [3] turned out to be 21.6 nM and the “apparent Kd” value under setting [4] was 24.3 nM.

Take “AGACGGAGCUGAGGAUAUAUACAUGAGGAUCACCCAUGUAAGCUCCAGGAAACUGGAGCAAAUGUAUAGAAGGCAGCUCCGUCA”: the “apparent Kd” value was 28 nM under setting [3] and 45.9 nM under setting [4].

As for “CAUGUCCUCACAGGAUAUGCUGGACUUUGUCCAGCAGAAGGGUGAACAUGAGGAUCACCCAUGUAGUGGACAUGUAUAUUUAAU”, the “apparent Kd” value reads like this: under setting [1], 543 nM; under setting [2], 276 nM.

Regarding “GAUCACUGAGGAUAUACGCAGAUACAAAGUAUCUGAUUGUGACAUGAGGAUCACCCAUGUAGAAGGCAGAGGUC”, the “apparent Kd” value under setting [3] amounted to 37.2 nM and the “apparent Kd” value under setting [4] amounted to 124 nM.

In the case of “UGUAACUAGUAAGGAUAUACUAUUGAUUUAAUAGUAGAAGGUACAGUCUUUUGUAUAUCAUGUUUACAUGAGGAUCACCCAUGU”, the “apparent Kd” value was found to be 10.4 nM under setting [1] and 7.77 nM under setting [2].

Take “ACGUCGAGCCAGAAGGCAACAUGAGGAUCACCCAUGUAGUCCGGCUCGUGUUGAGGAUAUGGCACCCACGCGGAAGGCGCAGGU”: the “apparent Kd” value was 5.54 nM under setting [3] and 7.19 nM under setting [4].

For the sequence “UGUCGGAGCAGAGGAUAUUACAUGAGGAUCACCCAUGUAUGAACCAAUAGCUGGAAACAGCAAUGUAAGAAGGCUGAUCCGACA”, the “apparent Kd” value is 11.1 nM under setting [3] and 146 nM under setting [4].

In the case of “ACAAGAUCAGGAUAUACAUGAGGAUCACCCAUGUAUAUCAAAAAGGGACUUUCUUAAUGUAGAAGGGAUCAUGU”, the “apparent Kd” value under setting [3] came to 14 nM and the “apparent Kd” value under setting [4] was 12.7 nM.

As for “AGAAAGUGAGGAUAUACAUGAGGAUCACCCAUGUAGAACGAGAGUUAUAAAAAUGGAAGUAGAAGGCACAAAAG”, the “apparent Kd” value stood at 34.3 nM under setting [3] and 37.1 nM under setting [4].

As for “CUGAUGUGAGGAUAUCUACGCCAUGUCUUUGACAUGGCGCAAGAGAAGGCACAUGAGGAUCACCCAUGUUCUUC”, the “apparent Kd” value under setting [3] turned out to be 62.9 nM and the “apparent Kd” value under setting [4] came to 723 nM.

On to “AAAAAACAUGAGGAUCACCCAUGUGAGGAUAUCUGUAUCCAAAAGGAAGUGUAGGAUCGGAGAAGGCACUAGGA”, for which the “apparent Kd” value is 53.9 nM under setting [3] and 83.2 nM under setting [4].

“CGGUACAUCGGAGGAUAUCAUGUAAAUACAUGAGGAUCACCCAUGUCGAUGGAGACAUCGGAGAUUGAGAAGGCCGAUGUACCG”: the “apparent Kd” value under setting [1] stood at 186 nM and the “apparent Kd” value under setting [2] came out at 9.27 nM.

Consider “AAAAGACAUGAGGAUCACCCAUGUGAAAACGUAGGAGGAUAUGUCUGGAAAACAUGCUGGACAGAAGGCCUGUGUC”, for which the “apparent Kd” value was found to be 40.1 nM under setting [1] and 22.1 nM under setting [2].

Turning to “UGGUACUAGGGAGGAUAUGGGAAGAUACAUGAGGAUCACCCAUGUUUAAGAAUGCCGAUAGGCAACUAGAAGGCCCUAGUACCU”, the “apparent Kd” value is, setting by setting: under setting [1], 406 nM; under setting [2], 18.7 nM.

Turning to “CAAGCGGGAGGAUAUACAGGGUUGUCCGAAAAUCGCCAGCCACAUGAGGAUCACCCAUGUAGAAGGCCUAUAGA”, the “apparent Kd” value reads like this: under setting [3], 53 nM; under setting [4], 23.9 nM.

In the case of “GUGUACAGAGGAUAUACAUAAGCUAGGAAACUAGCAAACUCACAUGAGGAUCACCCAUGUAGAAGGCUGUACAC”, the “apparent Kd” value under setting [3] came out at 48 nM and the “apparent Kd” value under setting [4] was found to be 257 nM.

Take “CUCAUGUAAGGAUAUCUACGCGCUAAGGUGCGUCUAUCACAAGAGAAGGUACAUGAGGAUCACCCAUGUAAAGA”: the “apparent Kd” value by setting is: under setting [3], 103 nM; under setting [4], 127 nM.

With “CAGUACUGAGGAUAUACAUGAGGAUCACCCAUGUGCUUUAGCUAGGAUACUAGCACCAGUAGAAGGCAGUACUG”, the “apparent Kd” value was found to be 10.6 nM under setting [3] and 23.8 nM under setting [4].

Regarding “GGCUGCGUUGUGAAGGAUAUCCGCGUCUGGACAUGAGGAUCACCCAUGUAUGCUUGGAUCAUGCCGGAGAAGGUCACGAAUGAUU”, the “apparent Kd” value reads like this: under setting [1], 34.3 nM; under setting [2], 17 nM.

As for “GUUUUGGGAGGAUAUAUGUGGAUUAUUUUCGUAUGUUGUUUACAUGAGGAUCACCCAUGUAGAAGGUCUAGAGC”, the “apparent Kd” value by setting is: under setting [3], 68.3 nM; under setting [4], 198 nM.

For “GUAAUCAGUAAUAAAAGCCCGGGCGCAGAAGGCCAGACACAUGAGGAUCACCCAUGUAUCCCUAUGGAGGAUAUGUGUCACGUG”, the “apparent Kd” value under setting [1] is 72.8 nM and the “apparent Kd” value under setting [2] was determined as 22.9 nM.

With “UGACCCAUGACAUGAGAUGACAUGAGGAUCACCCAUGUUUACAAGGAUAUGUUGAUGAAACAUCAACAGAAGGUGUAAUGGGCU”, the “apparent Kd” value under setting [3] was 29.8 nM and the “apparent Kd” value under setting [4] stood at 158 nM.

Consider “UGUCCAUAGCAGAAGGACAUGAAUACAUGAGAAAACAUGAGGAUCACCCAUGUAGGAUAUGCUAUGGACUAAGAGCGAAAGCUC”, for which the “apparent Kd” value under setting [3] is 12.2 nM and the “apparent Kd” value under setting [4] worked out at 91.9 nM.

Regarding “AUCCGGCGUGUAGGAUAUGGAAAAGAUAAGGAUCCAGAAGGACAUGAGGAUCACCCAUGUACAUGUAAACAGUCAUCACCGGAA”, the “apparent Kd” value by setting is: under setting [3], 35.3 nM; under setting [4], 50.9 nM.

Turning to “CUUUUGUGAGGAUAUUCGUCAUAAGGUUGUAAACCUGUGACGAAGAAGGCACAUGAGGAUCACCCAUGUGUCCU”, the “apparent Kd” value is, setting by setting: under setting [3], 15.7 nM; under setting [4], 26.4 nM.

Regarding “UGCUAGUCAGGAUAUACGAACAUGUCGCCAGAUGUCAAGGUACAUGAGGAUCACCCAUGUAGAAGGGACUAGAA”, the “apparent Kd” value reads like this: under setting [3], 39.2 nM; under setting [4], 107 nM.

For “AUGAGCCGAGGAGGAUAUGACGGGUGCUAAAUCACAUGAGGAUCACCCAUGUCAGAAGGCCUCGCCAUAUUUGAUGCUUUAGAG”, the “apparent Kd” value is, setting by setting: under setting [3], 201 nM; under setting [4], 9.55 nM.

As to “UAGAGCGCUUGAGGAUAUCGCUUUGUGAUGGUACUCAUGCUUGUUACAUGAGGAUCACCCAUGUGCGAGAAGGCAGGCCGUUAG”, the “apparent Kd” value reads like this: under setting [3], 59.3 nM; under setting [4], 12.6 nM.

As to “CCUGGCUUAGGAUAUACAGGAUCCGGGAACCCGGAAGUGAAACAUGAGGAUCACCCAUGUAGAAGGAAGAAAGC”, the “apparent Kd” value was determined as 28.8 nM under setting [3] and 16.5 nM under setting [4].

On to “AAUUAUUUUUGAGGAUAUCGUGGUGAAACACCACGAGAAGGCGAGAUACACAUGAGGAUCACCCAUGUGAGCCUGAUGCUUAUG”, for which the “apparent Kd” value by setting is: under setting [3], 16.1 nM; under setting [4], 14.4 nM.

For the sequence “UGUCGGAGCAGAGGAUAUUACAUGAGGAUCACCCAUGUAUGAACCAAUAGCUGGAAACAGCAAUGUAAGAAGGCUGCUCCAACA”, the “apparent Kd” value by setting is: under setting [3], 12.3 nM; under setting [4], 149 nM.

For the sequence “CCGACCUUGGCAGGAUAUAGACUCGAAGUUGAUCCCGCCGGUGGAGACAUGAGGAUCACCCAUGUCUAGAAGGGCCAGUCGAAA”, the “apparent Kd” value under setting [3] was 16.2 nM and the “apparent Kd” value under setting [4] was 72.9 nM.

For “UGUGUUAUAGGAUAUACGGGUAUGUGAAUCUCUCCAUCGGUACAUGAGGAUCACCCAUGUAGAAGGAUAAGGUA”, the “apparent Kd” value is, setting by setting: under setting [3], 35.7 nM; under setting [4], 80.8 nM.

On to “GUAGCUACUAUUAUACAUGAGGAUCACCCAUGUUACAUGGGUAAGGAUAUUGAAGUUAUGAUUAUCAAGAAGGUACUAUGCUAC”, for which the “apparent Kd” value came out at 511 nM under setting [1] and 118 nM under setting [2].

Consider “GUCGUACAUGAGGAUCACCCAUGUGAGGAUAUGAGUGACUCAGUGAAAACUGAGUCACUCAGAAGGCGCAUGAU”, for which the “apparent Kd” value by setting is: under setting [3], 84.5 nM; under setting [4], 384 nM.

Consider “UUAGAAAUGUUAGGAUAUUAAUAUUUUUUUAGUAUGAUCUACAUGAGGAUCACCCAUGUUAAAAUUAAGAAGGAACAUUUUAUU”, for which the “apparent Kd” value under setting [3] came out at 69.7 nM and the “apparent Kd” value under setting [4] turned out to be 56.9 nM.
